Columns and labels:
[1] = system: patients with advanced, refractory solid tumours; assay: Phase I dose escalation: toxicity; type: in vivo, human; conditions: treatment-related
How it was run: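 Oral dosing was once daily in 28-day cycles, escalating by an accelerated design from 0.2 mg/day. Toxicity was graded by NCI CTC v3.0. During cycle 1, patients had weekly examination, blood pressure, full blood count, biochemistry and urinalysis, plus ECGs on days 1 and 8. DLT covered drug-related toxicity in cycle 1: grade ⩾3 toxicity, repeated grade 2 toxicity needing dose reduction, or <75% of planned dose given. The MTD was the highest dose with ≤1/6 patients having a DLT, and 12 more patients were treated at the MTD.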

[2] = system: patients with advanced, refractory solid tumours; assay: Anti-tumour efficacy by Response Evaluation Criteria in Solid Tumours; type: in vivo, human
How it was run: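 Patients took oral drug once daily on an empty stomach after an overnight fast, with only clear fluids within 2 h of dosing. Dosing was continuous in 28-day cycles until progressive disease or unacceptable toxicity. Tumour response was assessed by RECIST measurements, with CT imaging.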

[3] = 0.2–6.4 mg per day, 21 patients

COc1cc2nccc(Oc3ccc(NC(=O)NC4CC4)c(Cl)c3)c2cc1C(N)=O [E7080]
Proteinuria Grade 1, n patients ([1]; 0.2–6.4 mg (n=21)): 0 | Proteinuria Grade 2, % of patients ([1]; 0.2–6.4 mg (n=21)): 14% | Proteinuria Grade 2, n patients ([1]; 0.2–6.4 mg (n=21)): 3 | Proteinuria Grade 3, % of patients ([1]; 0.2–6.4 mg (n=21)): 0% | Proteinuria Grade 3, n patients ([1]; 0.2–6.4 mg (n=21)): 0 | Stomatitis (all grades), % of patients ([1]; 0.2–6.4 mg (n=21)): 5% | Stomatitis (all grades), n patients ([1]; 0.2–6.4 mg (n=21)): 1 | Vomiting (all grades), n patients ([1]; 0.2–6.4 mg (n=21)): 7 | Abdominal pain (all grades), % of patients ([1]; 12–20 mg (n=30)): 7% | Abdominal pain (all grades), n patients ([1]; 12–20 mg (n=30)): 2 | Anorexia (all grades), % of patients ([1]; 12–20 mg (n=30)): 17% | Anorexia (all grades), n patients ([1]; 12–20 mg (n=30)): 5 | Constipation (all grades), % of patients ([1]; 12–20 mg (n=30)): 10% | Constipation (all grades), n patients ([1]; 12–20 mg (n=30)): 3 | Diarrhoea (all grades), n patients ([1]; 12–20 mg (n=30)): 8 | Dry skin (all grades), % of patients ([1]; 12–20 mg (n=30)): 10% | Dry skin (all grades), n patients ([1]; 12–20 mg (n=30)): 3 | Dysphonia (all grades), % of patients ([1]; 12–20 mg (n=30)): 13% | Dysphonia (all grades), n patients ([1]; 12–20 mg (n=30)): 4 | Fatigue (all grades), % of patients ([1]; 12–20 mg (n=30)): 23% | Fatigue (all grades), n patients ([1]; 12–20 mg (n=30)): 7 | Headache (all grades), % of patients ([1]; 12–20 mg (n=30)): 7% | Headache (all grades), n patients ([1]; 12–20 mg (n=30)): 2 | Hypertension (all grades), % of patients ([1]; 12–20 mg (n=30)): 40% | Hypertension (all grades), n patients ([1]; 12–20 mg (n=30)): 12 | Hypertension Grade 1, % of patients ([1]; 12–20 mg (n=30)): 7% | Hypertension Grade 1, n patients ([1]; 12–20 mg (n=30)): 2 | Hypertension Grade 2, % of patients ([1]; 12–20 mg (n=30)): 23% | Hypertension Grade 2, n patients ([1]; 12–20 mg (n=30)): 7 | Hypertension Grade 3, % of patients ([1]; 12–20 mg (n=30)): 10% | Hypertension Grade 3, n patients ([1]; 12–20 mg (n=30)): 3 | Lethargy (all grades), % of patients ([1]; 12–20 mg (n=30)): 17% | Lethargy (all grades), n patients ([1]; 12–20 mg (n=30)): 5 | Nausea (all grades), % of patients ([1]; 12–20 mg (n=30)): 17% | Nausea (all grades), n patients ([1]; 12–20 mg (n=30)): 5 | Proteinuria (all grades), n patients ([1]; 12–20 mg (n=30)): 8 | Proteinuria Grade 1, % of patients ([1]; 12–20 mg (n=30)): 0% | Proteinuria Grade 1, n patients ([1]; 12–20 mg (n=30)): 0 | Proteinuria Grade 2, % of patients ([1]; 12–20 mg (n=30)): 20% | Proteinuria Grade 3, % of patients ([1]; 12–20 mg (n=30)): 7% | Proteinuria Grade 3, n patients ([1]; 12–20 mg (n=30)): 2 | Stomatitis (all grades), % of patients ([1]; 12–20 mg (n=30)): 20% | Vomiting (all grades), % of patients ([1]; 12–20 mg (n=30)): 10% | Vomiting (all grades), n patients ([1]; 12–20 mg (n=30)): 3 | Abdominal pain (all grades), % of patients ([1]; Total (n=82)): 11% | Abdominal pain (all grades), n patients ([1]; Total (n=82)): 9 | Anorexia (all grades), % of patients ([1]; Total (n=82)): 17% | Anorexia (all grades), n patients ([1]; Total (n=82)): 14 | Constipation (all grades), % of patients ([1]; Total (n=82)): 17% | Constipation (all grades), n patients ([1]; Total (n=82)): 14 | Diarrhoea (all grades), n patients ([1]; Total (n=82)): 28 | Dry skin (all grades), % of patients ([1]; Total (n=82)): 20% | Dry skin (all grades), n patients ([1]; Total (n=82)): 16 | Dysphonia (all grades), % of patients ([1]; Total (n=82)): 22% | Dysphonia (all grades), n patients ([1]; Total (n=82)): 18 | Fatigue (all grades), % of patients ([1]; Total (n=82)): 18% | Fatigue (all grades), n patients ([1]; Total (n=82)): 15 | Headache (all grades), % of patients ([1]; Total (n=82)): 13% | Headache (all grades), n patients ([1]; Total (n=82)): 11 | Hypertension (all grades), % of patients ([1]; Total (n=82)): 40% | Hypertension Grade 1, % of patients ([1]; Total (n=82)): 7% | Hypertension Grade 2, % of patients ([1]; Total (n=82)): 22% | Hypertension Grade 2, n patients ([1]; Total (n=82)): 18 | Hypertension Grade 3, % of patients ([1]; Total (n=82)): 11% | Lethargy (all grades), % of patients ([1]; Total (n=82)): 23% | Nausea (all grades), % of patients ([1]; Total (n=82)): 37% | Proteinuria (all grades), % of patients ([1]; Total (n=82)): 26% | Proteinuria (all grades), n patients ([1]; Total (n=82)): 21 | Proteinuria Grade 1, % of patients ([1]; Total (n=82)): 0% | Proteinuria Grade 1, n patients ([1]; Total (n=82)): 0 | Proteinuria Grade 2, % of patients ([1]; Total (n=82)): 18% | Proteinuria Grade 2, n patients ([1]; Total (n=82)): 15 | Proteinuria Grade 3, % of patients ([1]; Total (n=82)): 7% | Stomatitis (all grades), % of patients ([1]; Total (n=82)): 32% | Stomatitis (all grades), n patients ([1]; Total (n=82)): 26 | Vomiting (all grades), % of patients ([1]; Total (n=82)): 23% | Best response: Not evaluated, % ([2]; 25 mg per day, 24 patients): 0 (0) % | Best response: Partial response, % ([2]; 25 mg per day, 24 patients): 13% | Best response: Progressive disease, % ([2]; 25 mg per day, 24 patients): 8% | Best response: Stable disease, % ([2]; 25 mg per day, 24 patients): 67% | Best response: Not evaluated, % ([2]; 32 mg per day, 7 patients): 0 (0) % | Best response: Partial response, % ([2]; 32 mg per day, 7 patients): 29% | Best response: Progressive disease, % ([2]; 32 mg per day, 7 patients): 0 (0) % | Best response: Stable disease, % ([2]; 32 mg per day, 7 patients): 43% | Best response: Not evaluated, % [2, 3]: 5% | Best response: Partial response, % [2, 3]: 0 (0) % | Best response: Progressive disease, % [2, 3]: 24% | Best response: Stable disease, % [2, 3]: 19% | Best response: Not evaluated, % ([2]; 12–20 mg per day, 30 patients): 3% | Best response: Partial response, % ([2]; 12–20 mg per day, 30 patients): 7% | Best response: Progressive disease, % ([2]; 12–20 mg per day, 30 patients): 23% | Best response: Stable disease, % ([2]; 12–20 mg per day, 30 patients): 50% | Best response: Not evaluated, % ([2]; Total, 82 patients): 2 (2) % | Best response: Partial response, % ([2]; Total, 82 patients): 9% | Best response: Progressive disease, % ([2]; Total, 82 patients): 17% | Best response: Stable disease, % ([2]; Total, 82 patients): 46% | Clinical benefit (PR rate plus SD rate), % of patients ([2]; all doses): 55% | Clinical benefit (PR rate plus SD rate), n patients ([2]; all doses): 45 | Patients with renal cancer with PR ([2]; of nine patients with renal cancer): Four | Decrease in the sum of the longest tumour diameters ([2]; one patient with melanoma (largest decrease)): approximately 85% | Overall reduction in tumour size (CT) ([2]; one patient with melanoma, after 32 weeks' treatment): 77% | Overall reduction in tumour size (CT) ([2]; one patient with renal cancer, after 24 weeks' treatment): 51% | Median progression-free survival (95% CI) ([2]; patients with melanoma, n=14): 217 days | Median progression-free survival (95% CI) ([2]; patients with renal cancer, all dose cohorts, n=9): 477 days

Source: publication PMC3349182 (British Journal of Cancer, 2012)
